{"source": "ChEMBL document CHEMBL1148483", "about": "“Potent nonclassical nucleoside antiviral drugs based on the N,N-diarylformamidine concept” (J Med Chem, 2004)", "key": {"[1]": {"assay": "Partition coefficient (logP)", "assay_type": "physicochemical", "settings": "octanol/water"}, "[2]": {"assay": "Half life is the time required for hydrolysis of compound to 3TC in HBV medium at 37 degree celsius", "assay_type": "ADME", "in_short": "(§1)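 Compound in DMSO diluted 1:100 into medium, final concentration around 5×10^-4 M, and held at 37 °C. Media: PBS (0.01 M, pH 7.4), HepG2.2.15 culture medium, or MT-4 medium (RPMI 1640 + 10% FCS). Samples taken over time and quenched in ice-cold methanol. Conversion to 3TC followed by HPLC at 317 nm. t1/2 is the time to 50% hydrolysis.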"}, "[3]": {"assay": "Half life is the time required for hydrolysis of compound to 3TC in HepG 2.2.15 lysate medium at 37 degree celsius", "assay_type": "ADME, HepG2 2.2.15", "settings": "human, HepG 2.2.15 cell lysate", "in_short": "(§2)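 Cell lysates prepared from PBS-washed HepG2.2.15 or MT-4 cells, about 10×10^6 cells/mL, in Tris-HCl 50 mM, NaCl 150 mM, EDTA 0.1 mM, 0.5% NP40 and protease inhibitors. Lysis 10 min on ice, then centrifuged; supernatant used. Compound added from DMSO to a final concentration around 5×10^-4 M, 37 °C. Timed samples quenched in cold methanol, HPLC at 317 nm. t1/2 is the time to 50% conversion to 3TC.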"}, "[4]": {"assay": "Half life is the time required for hydrolysis of compound to 3TC in PBS medium at 37 degree celsius", "assay_type": "ADME", "in_short": "as §1"}, "MT4 [5]": {"tested_on": "MT4", "assay": "Effective concentration to inhibit HIV-1 IIIB cytopathicity in MT-4 cells was determined in vitro", "assay_type": "functional, cell-based", "settings": "Homo sapiens", "in_short": "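HIV-1 IIIB-infected MT-4 cells (RPMI 1640, 10% FCS); inhibition of virus-induced cytopathicity read 5 days post-infection; EC50 = concentration inhibiting cytopathicity by 50%.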"}, "MT4 [6]": {"tested_on": "MT4", "assay": "Concentration required to cause death of MT-4 cells was determined in vitro", "assay_type": "functional", "settings": "Homo sapiens", "in_short": "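Uninfected (mock-infected) MT-4 cells grown in RPMI 1640 + 10% heat-inactivated FCS, 2 mM L-glutamine, gentamicin; viability measured at day 5 at 37 °C, 5% CO2; CC50 = concentration causing 50% death of uninfected cells.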"}, "PBMC [7]": {"tested_on": "PBMC", "assay": "Concentration required to cause death of PBMC cells was determined in vitro", "assay_type": "functional", "settings": "Homo sapiens", "in_short": "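Healthy-donor PBMCs activated 3 days with PHA-P (1 μg/mL) and rhIL-2 (5 IU/mL), 100 000 cells/well in RPMI 1640/10% FCS + 20 IU/mL rhIL-2; drug-induced cytotoxicity judged by microscopic observation; CC50 = concentration causing 50% death of uninfected cells.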"}, "PBMC [8]": {"tested_on": "PBMC", "assay": "Effective concentration to inhibit HIV-1 LAI cytopathicity in PBMC cells was determined in vitro", "assay_type": "functional, cell-based", "settings": "Homo sapiens", "in_short": "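PHA-P/rhIL-2-activated PBMCs (100 000/well) pretreated 30 min with compound, then infected with 75 TCID50 HIV-1/LAI; supernatant RT activity measured at day 7; triplicates, mean ± SD; EC50 from percent of untreated controls, 50% inhibition of replication.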"}, "[9]": {"assay": "Half life is the time required for hydrolysis of compound to 3TC in HIV medium at 37 degree celsius", "assay_type": "ADME", "in_short": "as §1"}, "[10]": {"assay": "Half life is the time required for hydrolysis of compound to 3TC in MT-4 lysate medium at 37 degree celsius", "assay_type": "ADME", "settings": "human, MT-4 cell lysate", "in_short": "as §2"}, "HepG2": {"tested_on": "HepG2", "assay": "Effective concentration to inhibit hepatitis B virus DNA formation in HepG2.2.15 cells was determined in vitro", "settings": "Homo sapiens"}, "MT4 [11]": {"tested_on": "MT4", "assay": "Selectivity index is the ratio of CC50 to EC50 values", "assay_type": "functional", "in_short": "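Selectivity index = CC50/EC50 for uninfected versus HIV-1-infected MT-4 cells or PBMCs.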"}}, "note": "pEC50: −log10 of the molar value. “And” between values parts separate entries of the source, which are not always exact repeats. Equal entries are not always repeated."}
{"molecule": "O=c1nc(/N=C/N2CCOCC2)ccn1C1CSC(CO)O1", "note": "(stereo not drawn)", "values": [{"measurement": "logP", "setting": "[1]", "result": 0.62}, {"measurement": "half-life", "setting": "[2]", "result": 1, "unit": "h"}, {"measurement": "half-life", "setting": "[3]", "result": 2.5, "unit": "h"}, {"measurement": "half-life", "setting": "[4]", "result": 2.5, "unit": "h"}, {"measurement": "pEC50", "setting": "MT4 [5]", "result": 6.40}, {"measurement": "CC50", "setting": "MT4 [6]", "result": "> 265", "unit": "µM"}, {"measurement": "CC50", "setting": "PBMC [7]", "result": "> 10", "unit": "µM"}, {"measurement": "pEC50", "setting": "PBMC [8]", "result": 8.21}, {"measurement": "half-life", "setting": "[9]", "result": 1.5, "unit": "h"}, {"measurement": "half-life", "setting": "[10]", "result": 3.5, "unit": "h"}, {"measurement": "pEC50", "setting": "HepG2", "result": 7.30}]}
{"molecule": "CN(C)/C=N/c1ccn(C2CSC(CO)O2)c(=O)n1", "note": "(stereo not drawn)", "values": [{"measurement": "logP", "setting": "[1]", "result": 1.02}, {"measurement": "half-life", "setting": "[2]", "result": 2, "unit": "h"}, {"measurement": "half-life", "setting": "[3]", "result": 3, "unit": "h"}, {"measurement": "half-life", "setting": "[4]", "result": 3.5, "unit": "h"}, {"measurement": "pEC50", "setting": "MT4 [5]", "result": 6.24}, {"measurement": "CC50", "setting": "MT4 [6]", "result": "> 440", "unit": "µM"}, {"measurement": "CC50", "setting": "PBMC [7]", "result": "> 10", "unit": "µM"}, {"measurement": "pEC50", "setting": "PBMC [8]", "result": 7.63}, {"measurement": "SI", "setting": "MT4 [11]", "result": ">772 and >422"}, {"measurement": "half-life", "setting": "[9]", "result": 2.5, "unit": "h"}, {"measurement": "half-life", "setting": "[10]", "result": 4.5, "unit": "h"}, {"measurement": "pEC50", "setting": "HepG2", "result": 8.00}]}
{"molecule": "Nc1ccn([C@@H]2CS[C@H](CO)O2)c(=O)n1", "note": "[LAMIVUDINE]", "values": [{"measurement": "logP", "setting": "[1]", "result": 0.06}, {"measurement": "pEC50", "setting": "MT4 [5]", "result": 6.30}, {"measurement": "CC50", "setting": "MT4 [6]", "result": "> 44", "unit": "µM"}, {"measurement": "CC50", "setting": "PBMC [7]", "result": "> 10", "unit": "µM"}, {"measurement": "pEC50", "setting": "PBMC [8]", "result": 7.94}, {"measurement": "pEC50", "setting": "HepG2", "result": 6.70}]}
{"molecule": "Nc1ccn([C@H]2CC[C@@H](CO)O2)c(=O)n1", "note": "[ZALCITABINE]", "values": [{"measurement": "logP", "setting": "[1]", "result": -0.58}, {"measurement": "pEC50", "setting": "MT4 [5]", "result": 5.98}, {"measurement": "CC50", "setting": "MT4 [6]", "result": 141, "unit": "µM"}, {"measurement": "SI", "setting": "MT4 [11]", "result": 135}]}
